# Laboratory results published in ChEMBL document CHEMBL2417539, “1-substituted (Dibenzo[b,d]thiophen-4-yl)-2-morpholino-4H-chromen-4-ones endowed with dual DNA-PK/PI3-K inhibitory activity” (J Med Chem, 2013).
# pIC50: −log10 of the molar value.
# Tested on: HeLa
# Test: Antiproliferative activity against human HeLa cells assessed as cell survival ratio at 0.1 uM treated 1 hr before 2Gy ionizing radiation measured after 6 to 8 days by DMR clonogenic assay
# Type: functional
# How it was run: (§1)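 HeLa cells seeded in 6-well dishes, incubated overnight at 37 °C/5% CO2, pre-treated 1 h with vehicle or inhibitor (0.1 or 0.5 μM), then given 2 Gy X-ray IR and held overnight. Medium then replaced without compound and culture continued 6-8 days. Colonies Giemsa-stained and counted automatically. DMR = % survival (vehicle, 2 Gy) / % survival (compound, 2 Gy).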
row,Compound,Ratio
1,CN(C)CCOc1ccc(-c2cccc3c(=O)cc(N4CCOCC4)oc23)c2sc3ccccc3c12,1.8
2,COC(=O)[C@H](CO)NC(=O)COc1ccc(-c2cccc3c(=O)cc(N4CCOCC4)oc23)c2sc3ccccc3c12,1.5
3,COc1ccc(CNCC(=O)Nc2ccc(-c3cccc4c(=O)cc(N5CCOCC5)oc34)c3sc4ccccc4c23)cc1,1.4
4,CCN(CC)CCC(=O)Nc1ccc(-c2cccc3c(=O)cc(N4CCOCC4)oc23)c2sc3ccccc3c12,1.8
5,CN(C)CC(=O)Nc1ccc(-c2cccc3c(=O)cc(N4CCOCC4)oc23)c2sc3ccccc3c12,1
6,O=C(CNCCN1CCOCC1)Nc1ccc(-c2cccc3c(=O)cc(N4CCOCC4)oc23)c2sc3ccccc3c12,1.4
7,O=C(CCNCc1ccncc1)Nc1ccc(-c2cccc3c(=O)cc(N4CCOCC4)oc23)c2sc3ccccc3c12,1.1
8,O=C(CCN1CCCCCC1)Nc1ccc(-c2cccc3c(=O)cc(N4CCOCC4)oc23)c2sc3ccccc3c12,3.1
9,CN(CCOc1ccc(-c2cccc3c(=O)cc(N4CCOCC4)oc23)c2sc3ccccc3c12)CC(N)=O,1.4
10,CN1CCCC1CCNCC(=O)Nc1ccc(-c2cccc3c(=O)cc(N4CCOCC4)oc23)c2sc3ccccc3c12 (configuration not stated),1.1
11,O=c1cc(N2CCOCC2)oc2c(-c3ccc(OCCNCCN4CCOCC4)c4c3sc3ccccc34)cccc12,1.4
12,CC(C)N1CCN(CCC(=O)Nc2ccc(-c3cccc4c(=O)cc(N5CCOCC5)oc34)c3sc4ccccc4c23)CC1,1.2
13,NCC(=O)Nc1ccc(-c2cccc3c(=O)cc(N4CCOCC4)oc23)c2sc3ccccc3c12,2.5
14,CN(C)CCN1CCN(CCC(=O)Nc2ccc(-c3cccc4c(=O)cc(N5CCOCC5)oc34)c3sc4ccccc4c23)CC1,1.1
15,CC(C)NCC(=O)CN1CCN(CC(=O)Nc2ccc(-c3cccc4c(=O)cc(N5CCOCC5)oc34)c3sc4ccccc4c23)CC1,2
16,O=C(CN1CCCCCC1)Nc1ccc(-c2cccc3c(=O)cc(N4CCOCC4)oc23)c2sc3ccccc3c12,1.3
17,O=c1cc(N2CCOCC2)oc2c(-c3ccc(OCCN4CCOCC4)c4c3sc3ccccc34)cccc12,1.5
18,COCCN1CCN(CCC(=O)Nc2ccc(-c3cccc4c(=O)cc(N5CCOCC5)oc34)c3sc4ccccc4c23)CC1,1.3
19,O=C(COc1ccc(-c2cccc3c(=O)cc(N4CCOCC4)oc23)c2sc3ccccc3c12)N1CCCCC1,1.4
20,CC(C)N1CCN(CC(=O)Nc2ccc(-c3cccc4c(=O)cc(N5CCOCC5)oc34)c3sc4ccccc4c23)CC1,1.7
21,NCCNCC(=O)Nc1ccc(-c2cccc3c(=O)cc(N4CCOCC4)oc23)c2sc3ccccc3c12,1.1
22,CN1CCCN(CCC(=O)Nc2ccc(-c3cccc4c(=O)cc(N5CCOCC5)oc34)c3sc4ccccc4c23)CC1,1.1
23,O=C(CNCCN1CCCCC1)Nc1ccc(-c2cccc3c(=O)cc(N4CCOCC4)oc23)c2sc3ccccc3c12,1.3
24,O=C(CCN1CCN(c2ccccn2)CC1)Nc1ccc(-c2cccc3c(=O)cc(N4CCOCC4)oc23)c2sc3ccccc3c12,1.5
25,CCN1CCN(CCC(=O)Nc2ccc(-c3cccc4c(=O)cc(N5CCOCC5)oc34)c3sc4ccccc4c23)CC1,1.4

# Tested on: HeLa
# Test: Antiproliferative activity against human HeLa cells assessed as cell survival ratio at 0.5 uM treated 1 hr before 2Gy ionizing radiation measured after 6 to 8 days by DMR clonogenic assay
# Type: functional
# How it was run: as §1
row,Compound,Ratio
1,CN(C)CCOc1ccc(-c2cccc3c(=O)cc(N4CCOCC4)oc23)c2sc3ccccc3c12,3.3
2,COC(=O)[C@H](CO)NC(=O)COc1ccc(-c2cccc3c(=O)cc(N4CCOCC4)oc23)c2sc3ccccc3c12,6.1
3,COc1ccc(CNCC(=O)Nc2ccc(-c3cccc4c(=O)cc(N5CCOCC5)oc34)c3sc4ccccc4c23)cc1,6.8
4,CCN(CC)CCC(=O)Nc1ccc(-c2cccc3c(=O)cc(N4CCOCC4)oc23)c2sc3ccccc3c12,5.7
5,CN(C)CC(=O)Nc1ccc(-c2cccc3c(=O)cc(N4CCOCC4)oc23)c2sc3ccccc3c12,7.4
6,O=C(CNCCN1CCOCC1)Nc1ccc(-c2cccc3c(=O)cc(N4CCOCC4)oc23)c2sc3ccccc3c12,4.7
7,O=C(CCNCc1ccncc1)Nc1ccc(-c2cccc3c(=O)cc(N4CCOCC4)oc23)c2sc3ccccc3c12,2.6
8,O=C(CCN1CCCCCC1)Nc1ccc(-c2cccc3c(=O)cc(N4CCOCC4)oc23)c2sc3ccccc3c12,8.4
9,CN(CCOc1ccc(-c2cccc3c(=O)cc(N4CCOCC4)oc23)c2sc3ccccc3c12)CC(N)=O,7.7
10,CN1CCCC1CCNCC(=O)Nc1ccc(-c2cccc3c(=O)cc(N4CCOCC4)oc23)c2sc3ccccc3c12 (configuration not stated),2.4
11,O=c1cc(N2CCOCC2)oc2c(-c3ccc(OCCNCCN4CCOCC4)c4c3sc3ccccc34)cccc12,10.1
12,CC(C)N1CCN(CCC(=O)Nc2ccc(-c3cccc4c(=O)cc(N5CCOCC5)oc34)c3sc4ccccc4c23)CC1,3.6
13,NCC(=O)Nc1ccc(-c2cccc3c(=O)cc(N4CCOCC4)oc23)c2sc3ccccc3c12,9
14,CN(C)CCN1CCN(CCC(=O)Nc2ccc(-c3cccc4c(=O)cc(N5CCOCC5)oc34)c3sc4ccccc4c23)CC1,1.3
15,CC(C)NCC(=O)CN1CCN(CC(=O)Nc2ccc(-c3cccc4c(=O)cc(N5CCOCC5)oc34)c3sc4ccccc4c23)CC1,8.8
16,O=C(CN1CCCCCC1)Nc1ccc(-c2cccc3c(=O)cc(N4CCOCC4)oc23)c2sc3ccccc3c12,3.9
17,O=c1cc(N2CCOCC2)oc2c(-c3ccc(OCCN4CCOCC4)c4c3sc3ccccc34)cccc12,6.4
18,COCCN1CCN(CCC(=O)Nc2ccc(-c3cccc4c(=O)cc(N5CCOCC5)oc34)c3sc4ccccc4c23)CC1,3.5
19,O=C(COc1ccc(-c2cccc3c(=O)cc(N4CCOCC4)oc23)c2sc3ccccc3c12)N1CCCCC1,5.1
20,CC(C)N1CCN(CC(=O)Nc2ccc(-c3cccc4c(=O)cc(N5CCOCC5)oc34)c3sc4ccccc4c23)CC1,12.9
21,NCCNCC(=O)Nc1ccc(-c2cccc3c(=O)cc(N4CCOCC4)oc23)c2sc3ccccc3c12,1.5
22,CN1CCCN(CCC(=O)Nc2ccc(-c3cccc4c(=O)cc(N5CCOCC5)oc34)c3sc4ccccc4c23)CC1,2.6
23,O=C(CNCCN1CCCCC1)Nc1ccc(-c2cccc3c(=O)cc(N4CCOCC4)oc23)c2sc3ccccc3c12,9.6
24,O=C(CCN1CCN(c2ccccn2)CC1)Nc1ccc(-c2cccc3c(=O)cc(N4CCOCC4)oc23)c2sc3ccccc3c12,4.4
25,CCN1CCN(CCC(=O)Nc2ccc(-c3cccc4c(=O)cc(N5CCOCC5)oc34)c3sc4ccccc4c23)CC1,4.1

# Target: DNA-dependent protein kinase catalytic subunit (Homo sapiens, UniProt P78527)
# Sequence (P78527 whole entry): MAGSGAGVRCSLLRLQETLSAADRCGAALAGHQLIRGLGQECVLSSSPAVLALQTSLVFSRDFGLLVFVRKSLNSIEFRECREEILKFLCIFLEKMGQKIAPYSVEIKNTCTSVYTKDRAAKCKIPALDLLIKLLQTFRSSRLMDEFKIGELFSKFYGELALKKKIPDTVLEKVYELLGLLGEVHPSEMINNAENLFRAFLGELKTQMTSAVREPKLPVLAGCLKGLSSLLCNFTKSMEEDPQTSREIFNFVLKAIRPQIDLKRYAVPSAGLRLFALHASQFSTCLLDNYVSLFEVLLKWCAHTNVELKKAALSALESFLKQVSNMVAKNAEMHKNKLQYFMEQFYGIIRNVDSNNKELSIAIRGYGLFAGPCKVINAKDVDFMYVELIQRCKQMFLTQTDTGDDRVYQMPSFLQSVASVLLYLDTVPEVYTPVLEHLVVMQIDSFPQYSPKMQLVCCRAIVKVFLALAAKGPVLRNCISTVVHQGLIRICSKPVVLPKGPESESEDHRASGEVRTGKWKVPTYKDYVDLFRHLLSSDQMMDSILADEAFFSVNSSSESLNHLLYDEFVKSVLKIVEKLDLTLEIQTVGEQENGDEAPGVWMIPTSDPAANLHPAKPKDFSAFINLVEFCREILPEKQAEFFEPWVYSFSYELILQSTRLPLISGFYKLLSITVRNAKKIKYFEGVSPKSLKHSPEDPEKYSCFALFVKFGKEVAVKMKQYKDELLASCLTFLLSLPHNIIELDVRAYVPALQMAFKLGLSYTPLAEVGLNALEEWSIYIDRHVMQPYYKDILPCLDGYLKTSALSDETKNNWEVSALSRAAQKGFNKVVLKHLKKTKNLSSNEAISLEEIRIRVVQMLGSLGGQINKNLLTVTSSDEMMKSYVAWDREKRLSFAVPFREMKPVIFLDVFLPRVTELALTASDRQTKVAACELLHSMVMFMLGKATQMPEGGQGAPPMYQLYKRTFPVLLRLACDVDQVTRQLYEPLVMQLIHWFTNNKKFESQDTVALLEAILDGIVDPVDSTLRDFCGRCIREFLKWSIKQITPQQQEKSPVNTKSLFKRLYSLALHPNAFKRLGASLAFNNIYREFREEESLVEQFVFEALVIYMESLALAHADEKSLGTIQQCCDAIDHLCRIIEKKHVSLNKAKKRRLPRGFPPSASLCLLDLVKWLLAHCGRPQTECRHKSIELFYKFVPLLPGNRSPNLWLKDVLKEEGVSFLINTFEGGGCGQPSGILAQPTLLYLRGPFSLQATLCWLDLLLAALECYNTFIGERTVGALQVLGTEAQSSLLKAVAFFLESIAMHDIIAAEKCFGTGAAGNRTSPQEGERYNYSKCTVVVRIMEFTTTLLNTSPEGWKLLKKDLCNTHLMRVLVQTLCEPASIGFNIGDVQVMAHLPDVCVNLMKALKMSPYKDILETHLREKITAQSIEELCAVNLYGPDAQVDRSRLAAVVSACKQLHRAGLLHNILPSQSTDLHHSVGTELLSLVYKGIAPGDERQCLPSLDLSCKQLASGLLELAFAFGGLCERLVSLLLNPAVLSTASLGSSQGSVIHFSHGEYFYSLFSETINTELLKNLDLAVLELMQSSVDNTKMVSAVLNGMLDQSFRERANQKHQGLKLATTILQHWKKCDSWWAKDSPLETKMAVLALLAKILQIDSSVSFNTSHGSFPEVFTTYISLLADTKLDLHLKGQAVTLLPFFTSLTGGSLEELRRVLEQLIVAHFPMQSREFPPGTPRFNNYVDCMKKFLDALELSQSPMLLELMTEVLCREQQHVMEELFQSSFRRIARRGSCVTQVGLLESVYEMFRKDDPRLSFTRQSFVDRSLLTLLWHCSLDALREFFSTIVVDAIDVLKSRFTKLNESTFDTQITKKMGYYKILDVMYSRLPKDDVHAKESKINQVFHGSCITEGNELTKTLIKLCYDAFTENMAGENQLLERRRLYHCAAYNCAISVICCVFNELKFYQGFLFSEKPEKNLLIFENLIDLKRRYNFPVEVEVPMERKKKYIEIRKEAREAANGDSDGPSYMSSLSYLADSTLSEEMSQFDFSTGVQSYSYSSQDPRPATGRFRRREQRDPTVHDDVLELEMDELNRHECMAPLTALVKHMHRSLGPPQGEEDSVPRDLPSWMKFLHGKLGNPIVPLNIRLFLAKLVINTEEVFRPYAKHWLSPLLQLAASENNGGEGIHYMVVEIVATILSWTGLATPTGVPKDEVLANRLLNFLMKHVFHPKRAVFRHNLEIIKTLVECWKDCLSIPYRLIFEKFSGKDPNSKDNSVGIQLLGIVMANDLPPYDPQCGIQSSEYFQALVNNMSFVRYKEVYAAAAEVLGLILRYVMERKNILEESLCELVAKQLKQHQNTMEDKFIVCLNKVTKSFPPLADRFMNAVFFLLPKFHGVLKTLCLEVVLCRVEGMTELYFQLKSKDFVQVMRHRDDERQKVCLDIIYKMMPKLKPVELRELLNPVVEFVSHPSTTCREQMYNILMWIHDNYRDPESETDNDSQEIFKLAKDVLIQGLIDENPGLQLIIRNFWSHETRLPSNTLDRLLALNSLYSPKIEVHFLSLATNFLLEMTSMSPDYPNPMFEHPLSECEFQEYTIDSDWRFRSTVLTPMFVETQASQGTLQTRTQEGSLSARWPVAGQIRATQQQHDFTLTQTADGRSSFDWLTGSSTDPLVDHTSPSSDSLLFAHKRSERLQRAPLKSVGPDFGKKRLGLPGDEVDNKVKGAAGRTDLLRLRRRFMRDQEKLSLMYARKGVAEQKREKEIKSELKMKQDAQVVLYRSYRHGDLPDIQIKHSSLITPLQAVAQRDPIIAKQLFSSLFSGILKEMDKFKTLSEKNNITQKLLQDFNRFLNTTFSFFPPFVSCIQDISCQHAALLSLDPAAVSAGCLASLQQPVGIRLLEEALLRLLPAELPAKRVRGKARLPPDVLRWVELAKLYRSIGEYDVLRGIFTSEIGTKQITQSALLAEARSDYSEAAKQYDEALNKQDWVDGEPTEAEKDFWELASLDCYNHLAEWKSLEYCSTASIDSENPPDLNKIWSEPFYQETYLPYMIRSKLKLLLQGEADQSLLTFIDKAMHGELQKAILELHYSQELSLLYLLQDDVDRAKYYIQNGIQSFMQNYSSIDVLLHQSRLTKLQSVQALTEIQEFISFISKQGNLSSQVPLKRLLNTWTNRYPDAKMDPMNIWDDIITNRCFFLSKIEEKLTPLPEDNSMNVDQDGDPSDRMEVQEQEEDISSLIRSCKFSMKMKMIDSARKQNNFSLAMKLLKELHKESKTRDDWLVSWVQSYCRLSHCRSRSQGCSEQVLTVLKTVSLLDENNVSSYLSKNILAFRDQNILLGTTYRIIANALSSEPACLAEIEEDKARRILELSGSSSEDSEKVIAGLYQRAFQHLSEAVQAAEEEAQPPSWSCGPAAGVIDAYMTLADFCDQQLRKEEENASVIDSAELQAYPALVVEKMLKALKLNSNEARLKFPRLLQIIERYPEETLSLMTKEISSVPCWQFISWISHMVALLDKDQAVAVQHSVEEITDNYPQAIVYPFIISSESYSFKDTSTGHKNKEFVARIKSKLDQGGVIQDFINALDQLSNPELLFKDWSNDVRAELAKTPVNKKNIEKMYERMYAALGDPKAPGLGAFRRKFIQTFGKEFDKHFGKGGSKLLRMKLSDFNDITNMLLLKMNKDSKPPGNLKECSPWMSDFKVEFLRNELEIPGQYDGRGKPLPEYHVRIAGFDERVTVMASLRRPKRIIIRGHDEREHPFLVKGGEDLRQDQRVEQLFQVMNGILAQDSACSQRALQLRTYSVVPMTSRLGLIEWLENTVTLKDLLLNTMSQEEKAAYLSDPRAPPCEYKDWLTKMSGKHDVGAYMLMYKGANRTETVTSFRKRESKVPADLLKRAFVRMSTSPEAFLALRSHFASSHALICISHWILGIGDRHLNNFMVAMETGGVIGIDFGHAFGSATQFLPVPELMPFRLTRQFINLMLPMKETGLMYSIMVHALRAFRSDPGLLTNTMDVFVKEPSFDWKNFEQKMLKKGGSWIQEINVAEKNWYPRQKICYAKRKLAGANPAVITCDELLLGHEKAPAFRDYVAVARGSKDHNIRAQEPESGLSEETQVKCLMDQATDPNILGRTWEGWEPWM
# Test: Inhibition of human DNA-PK using GST-tagged p53N66 as substrate after 1 hr by ELISA-based chemiluminiscence assay
row,pIC50,Compound
1,8.10,CN(C)CCOc1ccc(-c2cccc3c(=O)cc(N4CCOCC4)oc23)c2sc3ccccc3c12
2,8.22,COC(=O)[C@H](CO)NC(=O)COc1ccc(-c2cccc3c(=O)cc(N4CCOCC4)oc23)c2sc3ccccc3c12
3,7.42,COc1ccc(CNCC(=O)Nc2ccc(-c3cccc4c(=O)cc(N5CCOCC5)oc34)c3sc4ccccc4c23)cc1
4,7.92,CCN(CC)CCC(=O)Nc1ccc(-c2cccc3c(=O)cc(N4CCOCC4)oc23)c2sc3ccccc3c12
5,7.74,CN(C)CC(=O)Nc1ccc(-c2cccc3c(=O)cc(N4CCOCC4)oc23)c2sc3ccccc3c12
6,7.92,O=C(CNCCN1CCOCC1)Nc1ccc(-c2cccc3c(=O)cc(N4CCOCC4)oc23)c2sc3ccccc3c12
7,7.92,O=C(CCNCc1ccncc1)Nc1ccc(-c2cccc3c(=O)cc(N4CCOCC4)oc23)c2sc3ccccc3c12
8,7.96,O=C(CCN1CCCCCC1)Nc1ccc(-c2cccc3c(=O)cc(N4CCOCC4)oc23)c2sc3ccccc3c12
9,8.52,CN(CCOc1ccc(-c2cccc3c(=O)cc(N4CCOCC4)oc23)c2sc3ccccc3c12)CC(N)=O
10,7.37,CN1CCCC1CCNCC(=O)Nc1ccc(-c2cccc3c(=O)cc(N4CCOCC4)oc23)c2sc3ccccc3c12 (configuration not stated)
11,8.15,O=c1cc(N2CCOCC2)oc2c(-c3ccc(OCCNCCN4CCOCC4)c4c3sc3ccccc34)cccc12
12,7.43,CC(C)N1CCN(CCC(=O)Nc2ccc(-c3cccc4c(=O)cc(N5CCOCC5)oc34)c3sc4ccccc4c23)CC1
13,7.92,NCC(=O)Nc1ccc(-c2cccc3c(=O)cc(N4CCOCC4)oc23)c2sc3ccccc3c12
14,7.66,CCN(CC)CCOc1ccc(-c2cccc3c(=O)cc(N4CCOCC4)oc23)c2sc3ccccc3c12
15,8.00,CN(C)CCN1CCN(CCC(=O)Nc2ccc(-c3cccc4c(=O)cc(N5CCOCC5)oc34)c3sc4ccccc4c23)CC1
16,8.22,CC(C)NCC(=O)CN1CCN(CC(=O)Nc2ccc(-c3cccc4c(=O)cc(N5CCOCC5)oc34)c3sc4ccccc4c23)CC1
17,7.29,O=C(CN1CCCCCC1)Nc1ccc(-c2cccc3c(=O)cc(N4CCOCC4)oc23)c2sc3ccccc3c12
18,8.10,O=c1cc(N2CCOCC2)oc2c(-c3ccc(OCCN4CCOCC4)c4c3sc3ccccc34)cccc12
19,8.30,CN(C)CCN(C)CCOc1ccc(-c2cccc3c(=O)cc(N4CCOCC4)oc23)c2sc3ccccc3c12
20,7.72,COCCN1CCN(CCC(=O)Nc2ccc(-c3cccc4c(=O)cc(N5CCOCC5)oc34)c3sc4ccccc4c23)CC1
21,7.72,O=C(COc1ccc(-c2cccc3c(=O)cc(N4CCOCC4)oc23)c2sc3ccccc3c12)N1CCCCC1
22,8.05,CC(C)N1CCN(CC(=O)Nc2ccc(-c3cccc4c(=O)cc(N5CCOCC5)oc34)c3sc4ccccc4c23)CC1
23,7.80,NCCNCC(=O)Nc1ccc(-c2cccc3c(=O)cc(N4CCOCC4)oc23)c2sc3ccccc3c12
24,7.39,CN1CCCN(CCC(=O)Nc2ccc(-c3cccc4c(=O)cc(N5CCOCC5)oc34)c3sc4ccccc4c23)CC1
25,7.21,O=C(CNCCN1CCCCC1)Nc1ccc(-c2cccc3c(=O)cc(N4CCOCC4)oc23)c2sc3ccccc3c12
26,7.62,O=C(CCN1CCN(c2ccccn2)CC1)Nc1ccc(-c2cccc3c(=O)cc(N4CCOCC4)oc23)c2sc3ccccc3c12
27,7.48,CCN1CCN(CCC(=O)Nc2ccc(-c3cccc4c(=O)cc(N5CCOCC5)oc34)c3sc4ccccc4c23)CC1
